Reference: ChEMBL document CHEMBL1151818, “Antimalarial peptides from marine cyanobacteria: isolation and structural elucidation of gallinamide A” (J Nat Prod, 2009)
The source made the active and inactive calls. The calls are words filed in the database; no cut-off is given here. Non-standard residues stand in square brackets, D forms with d. Residues, ends and D or L forms follow the SMILES beside them. *: point of attachment. X1 = COC1=CC(=O)N(C(=O)[C@@H](O*)C(C)C)[C@H]1Cc1ccccc1; NMe2Val = CC(C)[C@@H](C(=O)*)N(C)C; NMeV = CN[C@H](C(=O)O)C(C)C

Assays:
Leishmania donovani = test: Antileishmanial activity against Leishmania donovani; type: functional, organism-based
NCI-H460 [1] = test: Cytotoxicity against human NCI-H460 cells; type: functional; settings: read-out: TC50 (the source's name)
How it was run: (§1)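 In vitro assay; 16.9 µM was the highest concentration tested.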

Plasmodium falciparum = test: Antimalarial activity against chloroquine-resistant Plasmodium falciparum W2; type: functional, organism-based
Trypanosoma cruzi = test: Antitrypanosomal activity against Trypanosoma cruzi at 16.9 uM; type: functional, organism-based; how it was run: as §1
[2] = Cytotoxicity against african green monkey Vero cells; type: cell-based; settings: chlorocebus sabaeus, read-out: TC50 (the source's name)
N2a = test: Cytotoxicity against mouse Neuro2a cells at 16.9 uM; type: functional, cell-based; how it was run: as §1
NCI-H460 [3] = test: Cytotoxicity against human NCI-H460 cells at 16.9 uM; type: functional, cell-based; how it was run: as §1

C[C@@H]1[C@H](O)[C@@H](C)/C=C/C=C/C=C/C=C/C=C/C=C/C=C/[C@H](O[C@@H]2O[C@H](C)[C@@H](O)[C@H](N)[C@@H]2O)C[C@@H]2O[C@](O)(C[C@@H](O)C[C@@H](O)[C@H](O)CC[C@@H](O)C[C@@H](O)CC(=O)O[C@H]1C)C[C@H](O)[C@H]2C(=O)O [AMPHOTERICIN B]
IC50 (Leishmania donovani): 0.103 µM

COC1=CC(=O)N(C(=O)[C@@H](OC(=O)[C@@H]2CCCN2C(=O)[C@@H]2CCCN2C(=O)[C@H](C(C)C)N(C)C(=O)[C@@H](NC(=O)[C@H](C(C)C)N(C)C)C(C)C)C(C)C)[C@H]1Cc1ccccc1 [DOLASTATIN 15] (NMe2Val-V[NMeV]PP-X1)
CC50 (NCI-H460 [1]): 0.0024 µM | Activity (Plasmodium falciparum): Active

CC[C@H](C)[C@@H](C(=O)O[C@@H](CC(C)C)C(=O)N[C@@H](CC(C)C)C(=O)N[C@@H](C)/C=C/C(=O)N1C(=O)C=C(OC)[C@@H]1C)N(C)C [GALLINAMIDE A]
IC50 (Trypanosoma cruzi): > 16.9 µM | CC50 [2]: 10.4 µM | Activity (N2a): inactive | IC50 (Plasmodium falciparum): 8.4 µM | Activity (NCI-H460 [3]): inactive | IC50 (Leishmania donovani): 9.3 µM

CC1CS(=O)(=O)CCN1/N=C/c1ccc([N+](=O)[O-])o1 (stereo not given) [NIFURTIMOX]
IC50 (Trypanosoma cruzi): 13.5 µM
